One block for each compound: values may come before it.
Legend:
MOLT-4 = assay: Antiproliferative activity against human MOLT4 cells after 48 hrs by MTT assay; format: functional, cell-based; conditions: MOLT-4, 48 h
[1] = Inhibition of Class 2a histone deacetylase in human K562 cells using Boc-Lys-(epsilon-trifluoromethylacetyl)-AMC as substrate preincubated with compound for 3 hrs followed by substrate addition measured after 3 hrs by fluorometric analysis; format: cell-based
Histone deacetylase 1 = Histone deacetylase 1 (Homo sapiens, UniProt Q13547); assay: Inhibition of HDAC1 (unknown origin) using substrate after 30 mins by fluorometric analysis
K562 [2] = assay: Induction of apoptosis in human K562 cells after 24 hrs by Annexin V-FITC/propidium iodide staining-based flow cytometric method; format: functional, cell-based
[3] = Inhibition of Class 1 histone deacetylase in human K562 cells using Boc-Lys (acetyl)-AMC as substrate preincubated with compound for 3 hrs followed by substrate addition measured after 3 hrs by fluorometric analysis; format: cell-based
K562 [4] = assay: Induction of apoptosis in human K562 cells assessed as early apoptotic cells at 1 uM after 24 hrs by Annexin V-FITC/propidium iodide staining-based flow cytometry (reference value: 4.78%); format: functional
K562 [5] = assay: Induction of apoptosis in human K562 cells assessed as late apoptotic cells at 1 uM after 24 hrs by Annexin V-FITC/propidium iodide staining-based flow cytometry (reference value: 2.83%); format: functional
K562 [6] = assay: Induction of apoptosis in human K562 cells assessed as viable cells at 2 uM after 24 hrs by Annexin V-FITC/propidium iodide staining-based flow cytometry (reference value: 92.4%); format: functional; conditions: for viability at 2 µM: Homo sapiens, K562, 24 h, read-out: Activity
PC-3 [7] = assay: Antiproliferative activity against human PC3 cells after 48 hrs by MTT assay; format: functional, cell-based; conditions: PC-3, 48 h
Method in brief: (§1)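 Cells grown in RPMI1640 with 10% FBS at 37°C, 5% CO2. Seeded at 4000–5000 cells/well for 8 h, then exposed to a range of compound concentrations for 48 h. 0.5% MTT solution added for 4 h, formazan dissolved in DMSO, absorbance read at 570 nm. IC50 derived from inhibition ratios, given as mean ± standard deviation of two or three separate determinations.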

K562 [8] = assay: Induction of apoptosis in human K562 cells assessed as necrotic cells at 2 uM after 24 hrs by Annexin V-FITC/propidium iodide staining-based flow cytometry (reference value: 0.035%); format: functional
HeLa = assay: Antiproliferative activity against human HeLa cells after 48 hrs by MTT assay; format: functional, cell-based; method in brief: as §1
PC-3 [9] = assay: Potency index, ratio of vorinostat IC50 to compound IC50 for human PC3 cells; format: functional
Method in brief: (§2)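 Cells were grown in RPMI1640 with 10% FBS at 37°C and 5% CO2, seeded at 4000–5000 cells/well for 8 h, then exposed to a compound concentration series for 48 h. MTT (0.5%) was added for 4 h and formazan dissolved in DMSO. A570 was read and IC50 derived from inhibition ratios.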

K562 [10] = assay: Induction of apoptosis in human K562 cells assessed as late apoptotic cells at 2 uM after 24 hrs by Annexin V-FITC/propidium iodide staining-based flow cytometry (reference value: 2.83%); format: functional
K562 [11] = assay: Induction of apoptosis in human K562 cells assessed as necrotic cells at 1 uM after 24 hrs by Annexin V-FITC/propidium iodide staining-based flow cytometry (reference value: 0.035%); format: functional
[12] = target: Histone deacetylase (HDAC1 and HDAC2) (Homo sapiens, UniProt Q13547+Q92769); assay: Inhibition of HDAC1/2 in human HeLa cell nuclear extract using COLOR DE LYS as substrate pretreated for 5 mins followed by substrate addition measured after 30 mins by UV-absorption method; format: cell-based
K562 [13] = assay: Induction of apoptosis in human K562 cells assessed as early apoptotic cells at 2 uM after 24 hrs by Annexin V-FITC/propidium iodide staining-based flow cytometry (reference value: 4.78%); format: functional
K562 [14] = assay: Induction of apoptosis in human K562 cells assessed as viable cells at 1 uM after 24 hrs by Annexin V-FITC/propidium iodide staining-based flow cytometry (reference value: 92.4%); format: functional; conditions: for viability at 1 µM: Homo sapiens, K562, 24 h, read-out: Activity
Histone deacetylase 8 = target: T1, Histone deacetylase 8 (Homo sapiens, UniProt Q9BY41); assay: Inhibition of HDAC8 (unknown origin) using substrate after 30 mins by fluorometric analysis
T1 sequence (Q9BY41 whole entry): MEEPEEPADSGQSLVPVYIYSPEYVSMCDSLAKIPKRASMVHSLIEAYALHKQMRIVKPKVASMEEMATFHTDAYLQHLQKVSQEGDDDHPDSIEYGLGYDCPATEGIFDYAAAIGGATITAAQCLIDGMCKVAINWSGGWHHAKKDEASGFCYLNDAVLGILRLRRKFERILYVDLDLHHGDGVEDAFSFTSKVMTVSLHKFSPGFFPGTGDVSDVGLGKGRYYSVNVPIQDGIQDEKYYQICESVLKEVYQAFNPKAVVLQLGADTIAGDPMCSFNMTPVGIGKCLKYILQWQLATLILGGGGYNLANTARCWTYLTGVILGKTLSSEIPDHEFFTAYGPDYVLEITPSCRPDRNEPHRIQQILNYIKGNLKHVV

HEL = assay: Antiproliferative activity against human HEL cells after 48 hrs by MTT assay; format: functional, cell-based
[15] = target: T2, Protein deacetylase HDAC6 (Homo sapiens, UniProt Q9UBN7); assay: Inhibition of HDAC6 (unknown origin) using substrate after 30 mins by fluorometric analysis
T2 sequence (Q9UBN7 whole entry): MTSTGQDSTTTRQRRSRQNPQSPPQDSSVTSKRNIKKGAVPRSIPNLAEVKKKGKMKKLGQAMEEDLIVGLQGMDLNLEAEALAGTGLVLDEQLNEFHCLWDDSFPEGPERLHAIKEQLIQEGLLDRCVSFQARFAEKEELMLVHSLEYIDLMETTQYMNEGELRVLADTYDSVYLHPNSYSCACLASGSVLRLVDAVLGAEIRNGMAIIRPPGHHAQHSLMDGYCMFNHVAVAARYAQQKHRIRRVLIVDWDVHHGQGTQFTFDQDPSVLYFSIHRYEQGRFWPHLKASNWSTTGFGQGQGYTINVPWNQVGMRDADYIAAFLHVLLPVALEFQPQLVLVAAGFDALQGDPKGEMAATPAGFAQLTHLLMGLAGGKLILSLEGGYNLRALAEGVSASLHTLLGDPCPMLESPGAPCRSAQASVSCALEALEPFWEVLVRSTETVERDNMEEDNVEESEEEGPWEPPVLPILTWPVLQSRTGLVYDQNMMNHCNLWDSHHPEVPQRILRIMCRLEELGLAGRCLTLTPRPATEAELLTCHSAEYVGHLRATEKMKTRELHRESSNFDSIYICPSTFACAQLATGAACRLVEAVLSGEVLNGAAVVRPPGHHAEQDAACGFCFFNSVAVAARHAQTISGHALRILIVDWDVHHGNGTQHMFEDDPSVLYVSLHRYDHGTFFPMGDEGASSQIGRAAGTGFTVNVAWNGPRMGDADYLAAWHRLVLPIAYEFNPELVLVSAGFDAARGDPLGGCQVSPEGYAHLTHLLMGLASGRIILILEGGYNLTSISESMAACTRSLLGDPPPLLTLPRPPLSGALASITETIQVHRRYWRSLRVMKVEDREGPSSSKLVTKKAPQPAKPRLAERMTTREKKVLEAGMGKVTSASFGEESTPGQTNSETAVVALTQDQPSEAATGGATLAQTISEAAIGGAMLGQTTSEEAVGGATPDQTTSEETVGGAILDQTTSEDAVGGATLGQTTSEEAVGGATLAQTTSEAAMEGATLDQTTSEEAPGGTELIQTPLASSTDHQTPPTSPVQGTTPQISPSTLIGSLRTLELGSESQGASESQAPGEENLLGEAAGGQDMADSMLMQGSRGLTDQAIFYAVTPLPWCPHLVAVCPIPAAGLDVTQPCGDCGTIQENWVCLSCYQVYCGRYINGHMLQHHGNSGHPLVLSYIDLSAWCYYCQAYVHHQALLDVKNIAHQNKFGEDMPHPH

K562 [16] = assay: Potency index, ratio of vorinostat IC50 to compound IC50 for human K562 cells; format: functional; method in brief: as §2
K562 [17] = assay: Antiproliferative activity against human K562 cells after 48 hrs by MTT assay; format: functional, cell-based; conditions: K562, 48 h

Chain of Histone deacetylase 1 (Q13547 whole entry): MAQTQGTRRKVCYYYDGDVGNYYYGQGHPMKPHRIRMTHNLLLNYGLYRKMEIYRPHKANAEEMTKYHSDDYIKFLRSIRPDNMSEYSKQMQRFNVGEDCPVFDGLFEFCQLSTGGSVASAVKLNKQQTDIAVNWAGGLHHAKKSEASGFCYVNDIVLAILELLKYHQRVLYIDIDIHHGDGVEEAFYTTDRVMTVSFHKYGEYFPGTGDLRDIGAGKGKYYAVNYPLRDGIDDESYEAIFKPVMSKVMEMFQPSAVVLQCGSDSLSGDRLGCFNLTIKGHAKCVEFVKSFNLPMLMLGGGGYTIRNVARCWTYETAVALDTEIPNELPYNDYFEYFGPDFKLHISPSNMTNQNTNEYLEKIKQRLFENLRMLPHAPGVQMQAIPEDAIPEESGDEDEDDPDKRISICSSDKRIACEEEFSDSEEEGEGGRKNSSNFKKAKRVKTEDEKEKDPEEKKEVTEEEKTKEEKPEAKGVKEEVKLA

IC50 (MOLT-4): 240 nM
IC50 [1]: 5210 nM
IC50 (Histone deacetylase 1): 72.5 nM
IC50 [3]: 108 nM
IC50 (PC-3 [7]): 3080 nM
IC50 (HeLa): 2200 nM
IC50 [12]: 138 nM
IC50 (Histone deacetylase 8): 442 nM
IC50 [15]: 49.5 nM
IC50 (K562 [17]): 510 nM
SMILES: O=C(/C=C/c1ccc(CNCc2ccc3ccccc3n2)cc1)NO
Activity (K562 [2]): Dose-dependent effect
Activity (K562 [4]): 34.5%
Activity (K562 [5]): 1.95%
viability at 2 µM (K562 [6]): 39.6%
Activity (K562 [8]): 0.072%
Ratio IC50 (PC-3 [9]): 3 - 5
Activity (K562 [10]): 2.16%
Activity (K562 [11]): 0.121%
Activity (K562 [13]): 58.2%
viability at 1 µM (K562 [14]): 63.4%
IC50 (HEL): 150 nM
Ratio IC50 (K562 [16]): 3 - 5

IC50 [12]: 724 nM
SMILES: COc1cccc2ccc(CN(C(=O)c3ccc(/C=C/C(=O)NO)cc3)c3ccccc3)nc12

IC50 [12]: 744 nM
SMILES: COc1ccc(N(Cc2ccc3ccccc3n2)C(=O)c2ccc(/C=C/C(=O)NO)cc2)cc1

IC50 (MOLT-4): 160 nM
IC50 [1]: 4210 nM
IC50 (Histone deacetylase 1): 95 nM
IC50 [3]: 64 nM
IC50 (PC-3 [7]): 2920 nM
IC50 (HeLa): 1820 nM
IC50 [12]: 275 nM
IC50 (Histone deacetylase 8): 911 nM
IC50 [15]: 36.5 nM
IC50 (K562 [17]): 360 nM
SMILES: O=C(/C=C/c1ccc(CNCc2ccc3cccc(Cl)c3n2)cc1)NO
Activity (K562 [2]): Dose-dependent effect
Activity (K562 [4]): 38.2%
Activity (K562 [5]): 3.75%
viability at 2 µM (K562 [6]): 40.7%
Activity (K562 [8]): 0.174%
Ratio IC50 (PC-3 [9]): 3 - 5
Activity (K562 [10]): 2.96%
Activity (K562 [11]): 0.145%
Activity (K562 [13]): 56.2%
viability at 1 µM (K562 [14]): 57.9%
IC50 (HEL): 110 nM
Ratio IC50 (K562 [16]): 3 - 5

IC50 [12]: 836 nM
SMILES: O=C(NO)c1ccc(CN(Cc2ccccc2)Cc2ccc3ccccc3n2)cc1

IC50 (MOLT-4): 190 nM
IC50 (PC-3 [7]): 4600 nM
IC50 (HeLa): 3330 nM
IC50 [12]: 206 nM
IC50 (K562 [17]): 750 nM
SMILES: COc1cccc2ccc(CNCc3ccc(/C=C/C(=O)NO)cc3)nc12
IC50 (HEL): 220 nM

IC50 [12]: > 1000 nM
SMILES: O=C(NO)c1ccc(CNCc2ccc3cc(Br)ccc3n2)cc1

IC50 (PC-3 [7]): 13900 nM
SMILES: O=C(CCCCCCC(=O)Nc1ccccc1)NO [VORINOSTAT]
Activity (K562 [2]): Dose-dependent effect
Activity (K562 [4]): 6.1%
Activity (K562 [5]): 2.99%
Activity (K562 [6]): 88.9%
Activity (K562 [8]): 0.05%
Activity (K562 [10]): 4.04%
Activity (K562 [11]): 0.06%
Activity (K562 [13]): 6.97%
Activity (K562 [14]): 90.8%

IC50 (MOLT-4): 230 nM
IC50 (PC-3 [7]): 3700 nM
IC50 (HeLa): 2680 nM
IC50 [12]: 236 nM
IC50 (K562 [17]): 690 nM
SMILES: COc1ccc2nc(CNCc3ccc(/C=C/C(=O)NO)cc3)ccc2c1
IC50 (HEL): 130 nM

IC50 [12]: > 1000 nM
SMILES: O=C(/C=C/c1ccc(C(=O)N(Cc2ccc3ccccc3n2)c2ccc(Br)cc2)cc1)NO

IC50 [12]: > 1000 nM
SMILES: O=C(/C=C/c1cccc(CN(Cc2ccccc2)Cc2ccc3cc(Br)ccc3n2)c1)NO

IC50 [12]: > 1000 nM
SMILES: COc1ccc2nc(CNCc3ccc(C(=O)NO)cc3)ccc2c1

IC50 [12]: > 1000 nM
SMILES: COc1ccc2nc(CN(Cc3ccccc3)Cc3ccc(/C=C/C(=O)NO)cc3)ccc2c1

IC50 [12]: > 1000 nM
SMILES: COc1ccc(N(Cc2ccc3cccc(Cl)c3n2)C(=O)c2ccc(/C=C/C(=O)NO)cc2)cc1

IC50 [12]: > 1000 nM
SMILES: O=C(NO)c1ccc(CNCc2ccc3ccccc3n2)cc1

— ChEMBL document CHEMBL4033620, “Design, synthesis and biological evaluation of quinoline derivatives as HDAC class I inhibitors” (Eur J Med Chem, 2017)
